SMILES strings stand for the structures.

Experimental findings from ChEMBL document CHEMBL4316602, “Investigating the promiscuity of the chloramphenicol nitroreductase from Haemophilus influenzae towards the reduction of 4-nitrobenzene derivatives” (Bioorg Med Chem Lett, 2019) are described below.

Type in all cases: ADME
The nature of data set [1]: Substrate activity at recombinant Haemophilus influenzae Chloramphenicol nitroreductase expressed in Escherichia coli assessed as benzoic acid formation at 1 mM measured after 24 hrs at pH 8 under 37 degC by LC-MS analysis. The conditions noted are these: pH 8, 24 h, 1000 µM. In a few lines:
(§1)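 50 mM Tris-HCl pH 8.0 holding 1 mM nitro compound, 5 µM CNR and 100 µM NADPH. NADPH is regenerated by 40 mM glucose plus 4 µM glucose dehydrogenase. Incubated 24 h at 37 °C, then extracted with EtOAc, dried, redissolved in MeOH and analysed by LCMS for reduction products.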

A short description of data set [2]: Substrate activity at recombinant Haemophilus influenzae Chloramphenicol nitroreductase expressed in Escherichia coli assessed as 4-aminoether formation at 1 mM measured after 24 hrs at pH 8 under 37 degC by LC-MS analysis. The following applies: pH 8, 24 h, 1000 µM. In a few lines: as §1
Data set [3] can be described thus: Substrate activity at recombinant Haemophilus influenzae Chloramphenicol nitroreductase expressed in Escherichia coli assessed as hydroxylamine formation at 1 mM measured after 24 hrs at pH 8 under 37 degC by LC-MS analysis. The conditions noted are these: pH 8, 24 h, 1000 µM. In a few lines:
as §1

The test system of data set [4] is Chloramphenicol nitroreductase. Put plainly: Substrate activity at recombinant Haemophilus influenzae Chloramphenicol nitroreductase expressed in Escherichia coli assessed as Km measured at 30 sec interval for 30 mins in presence of NADPH at 50 degC by Michaelis-Menton plot analysis. In a few lines:
(§2)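 Chloramphenicol varied 0–2500 µM (0, 1, 5, 10, 50, 100, 250, 500, 2500) with 0.4 µM CNR, 750 µM NADPH, 50 mM Tris-HCl pH 8.0, at 37 or 50 °C. NADPH consumption was followed at 340 nm every 30 s for 30 min. Initial rates came from the first 2–5 min, fitted to Michaelis–Menten for kcat and Km.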

Data set [5] can be described thus: Substrate activity at recombinant Haemophilus influenzae Chloramphenicol nitroreductase expressed in Escherichia coli assessed as ratio of Kcat to Km measured at 30 sec interval for 30 mins in presence of NADPH at 50 degC by Michaelis-Menton plot analysis. The conditions noted are these: 0.5 h. In a few lines:
as §2

Data set [6] in a line: Substrate activity at recombinant Haemophilus influenzae Chloramphenicol nitroreductase expressed in Escherichia coli at 150 uM measured at 30 sec interval for 60 mins in presence of NADPH at 50 degC. The conditions noted are these: 1 h.
Data set [7] is described as follows: Substrate activity at recombinant Haemophilus influenzae Chloramphenicol nitroreductase expressed in Escherichia coli at 150 uM measured at 30 sec interval for 60 mins in presence of NADPH at pH 8. The conditions noted are these: pH 8, 1 h. In a few lines: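 Each nitro compound at 150 µM in 50 mM Tris-HCl pH 8.0 with 1.0 mM NADPH. Started with 1 µM CNR and read at 340 nm (NADPH) every 30 s for 60 min. Initial rates were taken from the first 5 min and expressed as % of the chloramphenicol rate.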

Data set [8] in a line: Substrate activity at recombinant Haemophilus influenzae Chloramphenicol nitroreductase expressed in Escherichia coli assessed as Kcat measured at 30 sec interval for 30 mins in presence of NADPH at 37 degC by Michaelis-Menton plot analysis. The following applies: 0.5 h. The method in brief: as §2
Data set [9] in a line: Substrate activity at recombinant Haemophilus influenzae Chloramphenicol nitroreductase expressed in Escherichia coli assessed as Kcat measured at 30 sec interval for 30 mins in presence of NADPH at 50 degC by Michaelis-Menton plot analysis. The following applies: 0.5 h. The method in brief:
as §2

Data set [10] relates to Chloramphenicol nitroreductase. Put plainly: Substrate activity at recombinant Haemophilus influenzae Chloramphenicol nitroreductase expressed in Escherichia coli assessed as Km measured at 30 sec interval for 30 mins in presence of NADPH at 37 degC by Michaelis-Menton plot analysis. The method in brief: as §2
A short description of data set [11]: Substrate activity at recombinant Haemophilus influenzae Chloramphenicol nitroreductase expressed in Escherichia coli assessed as ratio Kcat to Km measured at 30 sec interval for 30 mins in presence of NADPH at 37 degC by Michaelis-Menton plot analysis. The following applies: 0.5 h. In a few lines:
as §2

With `O=C(OCc1ccc([N+](=O)[O-])cc1)c1ccc(Cl)cc1`, the result in data set [1] was Active.
For `O=[N+]([O-])c1ccc(COCc2ccc(Br)cc2)cc1`, the outcome in data set [2] and in [3] was Active.
In the case of `O=C(N[C@H](CO)[C@H](O)c1ccc([N+](=O)[O-])cc1)C(Cl)Cl` [CHLORAMPHENICOL], the values for the Km at 0.5 h in data set [4] and in data set [10] were 191 µM and 273 µM, respectively. The results for the Kcat/Km in data set [5] and in [11] were 340000 M⁻¹ s⁻¹ and 220000 M⁻¹ s⁻¹, respectively. Further, the outcome in [6] and in [7] was Active. For the same compound, the Kcat in data set [8] is 61 s⁻¹; in data set [9], 65 s⁻¹.
`O=C(OCc1ccc([N+](=O)[O-])cc1)c1ccc(Cl)cc1F`: in data set [1], the result was Active.
